According to ChEMBL document CHEMBL3046508, “Factors affecting the production of Trichoderma harzianum secondary metabolites during the interaction with different plant pathogens” (2009):
Activity calls are given as the source filed them. The rule behind the calls is not given here.

How the values were obtained:
Botrytis cinerea [1] = experiment: Antifungal activity against Botryotinia fuckeliana assessed as growth inhibition at 200 ug/plug; assay type: functional
How it was run: (§1)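 Plugs cut from actively growing colony margins (L. maculans UWA P11 grown on V8 agar; B. cinerea and P. cinnamomi kept on PDA) were placed centrally on one-fifth strength PDA plates. Purified compound dissolved in filter-sterilized EtOAc was applied on top of each plug and the solvent evaporated; a solvent-only control was included. Colony diameter (mm) was measured daily. Three replicates per treatment; experiment run twice.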

Phytophthora cinnamomi [2] = experiment: Antifungal activity against Phytophthora cinnamomi assessed as growth inhibition at 200 ug/plug; assay type: functional; how it was run: as §1
Plenodomus lingam [3] = experiment: Antifungal activity against Leptosphaeria maculans isolate UWA P11 assessed as growth inhibition at 200 ug/plug; assay type: functional; how it was run: as §1
Botrytis cinerea [4] = experiment: Antifungal activity against Botryotinia fuckeliana assessed as growth inhibition at 1 to 10 ug/plug; assay type: functional, organism-based; how it was run: as §1
Phytophthora cinnamomi [5] = experiment: Antifungal activity against Phytophthora cinnamomi assessed as growth inhibition at 1 to 10 ug/plug; assay type: functional, organism-based; how it was run: as §1
Phytophthora cinnamomi [6] = experiment: Antifungal activity against Phytophthora cinnamomi assessed as growth inhibition at 0.01 to 200 ug/plug; assay type: functional, organism-based; how it was run: as §1
Plenodomus lingam [7] = experiment: Antifungal activity against Leptosphaeria maculans isolate UWA P11 assessed as growth inhibition at 0.01 to 200 ug/plug; assay type: functional, organism-based; how it was run: as §1
Botrytis cinerea [8] = experiment: Antifungal activity against Botryotinia fuckeliana assessed as growth inhibition at 0.01 to 200 ug/plug; assay type: functional, organism-based; how it was run: as §1
Plenodomus lingam [9] = experiment: Antifungal activity against Leptosphaeria maculans isolate UWA P11 assessed as growth inhibition at 100 ug/plug; assay type: functional, organism-based; how it was run: as §1
Phytophthora cinnamomi [10] = experiment: Antifungal activity against Phytophthora cinnamomi assessed as growth inhibition at 100 ug/plug; assay type: functional, organism-based; how it was run: as §1
Phytophthora cinnamomi [11] = experiment: Antifungal activity against Phytophthora cinnamomi assessed as growth inhibition at 1 to 100 ug/plug; assay type: functional
Plenodomus lingam [12] = experiment: Antifungal activity against Leptosphaeria maculans isolate UWA P11 assessed as growth inhibition at 1 to 100 ug/plug; assay type: functional

C/C=C/C=C/CC1=C(CC(C)O)C(=O)OC1 (stereo not given) [HARZIANOLIDE]
growth inhibition (GI) (Botrytis cinerea [1]): <25% | growth inhibition (GI) (Phytophthora cinnamomi [2]): <25% | growth inhibition (GI) (Plenodomus lingam [3]): <25%

C/C=C/C=C/C1=CC2=CC(=O)[C@](C)(OC(=O)[C@H](C)O)C(=O)C2=CO1
growth inhibition (GI) (Botrytis cinerea [4]): Active | growth inhibition (GI) (Phytophthora cinnamomi [5]): Active

Cc1cc(O)c2c(c1)C(=O)c1cccc(O)c1C2=O
growth inhibition (GI) (Phytophthora cinnamomi [6]): inactive | growth inhibition (GI) (Plenodomus lingam [7]): inactive | growth inhibition (GI) (Botrytis cinerea [8]): inactive

C/C=C/C=C/CC1=C(CC(C)=O)C(=O)OC1
growth inhibition (GI) (Plenodomus lingam [9]): Active | growth inhibition (GI) (Phytophthora cinnamomi [10]): Active

Cc1cc(O)c2c(c1)C(=O)c1ccccc1C2=O
growth inhibition (GI) (Phytophthora cinnamomi [6]): inactive | growth inhibition (GI) (Plenodomus lingam [7]): inactive | growth inhibition (GI) (Botrytis cinerea [8]): inactive

C/C=C/CC(C)C(=O)c1c(O)c(OC)c(OC)[nH]c1=O (stereo not given) [HARZIANOPYRIDONE]
growth inhibition (GI) (Phytophthora cinnamomi [11]): 100% | growth inhibition (GI) (Plenodomus lingam [12]): 100%
